From ChEMBL document CHEMBL2417481, “Regioselective synthesis of 6-substituted-2-amino-5-bromo-4(3H)-pyrimidinones and evaluation of their antiviral activity” (Eur J Med Chem, 2013)

Assays:
[1] = Cytotoxicity against MDCK cells assessed as morphological changes; format: cell-based, Canis lupus familiaris; details: dog
Influenza A virus [2] = assay: Antiviral activity against Influenza A virus […] infected in MDCK cells assessed as reduction in virus-induced cytopathogenicity; format: functional, organism-based
Method in brief: (§1)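 Confluent cell monolayers (Vero, HeLa, HEL or MDCK, as named in each line) were infected with 100 CCID50 of virus while exposed to a range of compound concentrations. Cytopathicity was scored once it was complete in untreated infected controls.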

Influenza A virus [3] = assay: Antiviral activity against Influenza A virus H1N1 infected in MDCK cells assessed as reduction in virus-induced cytopathogenicity; format: functional, organism-based; method in brief: as §1
Influenza B virus = assay: Antiviral activity against Influenza B virus infected in MDCK cells assessed as reduction in virus-induced cytopathogenicity; format: functional, organism-based; method in brief: as §1
Human alphaherpesvirus 1 [4] = assay: Antiviral activity against Herpes simplex virus-1 KOS infected in human HEL cells assessed as reduction in virus-induced cytopathogenicity; format: functional, organism-based; details: Human alphaherpesvirus 1, KOS; method in brief: as §1
Felid alphaherpesvirus 1 = assay: Antiviral activity against Feline Herpes virus infected in cat CRFK cells assessed as inhibition of virus-induced cytopathic effect by MTS assay; format: functional, organism-based; details: Felid alphaherpesvirus 1, CRFK
[5] = Cytotoxicity against human HeLa cells assessed as morphological changes; format: cell-based
Human alphaherpesvirus 2 = assay: Antiviral activity against Herpes simplex virus-2 G infected in human HEL cells assessed as reduction in virus-induced cytopathogenicity; format: functional, organism-based; details: Human alphaherpesvirus 2, strain G; method in brief: as §1
[6] = Cytotoxicity against human HEL cells assessed as morphological changes; format: cell-based
[7] = Cytotoxicity against cat CRFK cells assessed as cell viability by MTS assay; format: cell-based, Felis catus
Cytomegalovirus [8] = assay: Antiviral activity against Cytomegalovirus Davis infected in human HEL cells assessed as reduction in virus plaque formation; format: functional, organism-based; details: Human betaherpesvirus 5, Davis
Method in brief: (§2)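 Confluent HEL fibroblasts were inoculated with 100 PFU of CMV at graded compound concentrations. Plaques were counted once formation was complete in untreated infected controls.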

Cytomegalovirus [9] = assay: Antiviral activity against Cytomegalovirus AD-169 infected in human HEL cells assessed as reduction in virus plaque formation; format: functional, organism-based; details: Human betaherpesvirus 5, AD-169, HEL; method in brief: as §2
Feline coronavirus = assay: Antiviral activity against Feline coronavirus infected in cat CRFK cells assessed as inhibition of virus-induced cytopathic effect by MTS assay; format: functional, organism-based; details: Alphacoronavirus 1, CRFK
Human alphaherpesvirus 3 [10] = assay: Antiviral activity against thymidine kinase negative Varicella-zoster virus 07-1 infected in human HEL cells assessed as reduction in the virus plaque formation; format: functional, organism-based; details: Human alphaherpesvirus 3, 07-1, HEL
Method in brief: (§3)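 Confluent HEL fibroblast cultures received 20 PFU of VZV together with varying compound concentrations. Plaque formation was read when it reached completion in untreated virus controls.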

Coxsackievirus B4 [11] = assay: Antiviral activity against Coxsackievirus B4 infected in african green monkey Vero cells assessed as reduction in virus-induced cytopathogenicity; format: functional, organism-based; details: Enterovirus B; method in brief: as §1
[12] = system: Respiratory syncytial virus; assay: Antiviral activity against Respiratory syncytial virus Long infected in human HeLa cells assessed as reduction in virus-induced cytopathogenicity; format: functional, organism-based; method in brief: as §1
Human alphaherpesvirus 3 [13] = assay: Antiviral activity against thymidine kinase positive Varicella-zoster virus OKA infected in human HEL cells assessed as reduction in virus plaque formation; format: functional, cell-based, Human herpesvirus 3 strain Oka vaccine; details: Human alphaherpesvirus 3, OKA; method in brief: as §3
[14] = system: Vesicular stomatitis virus; assay: Antiviral activity against Vesicular stomatitis virus infected in human HeLa cells assessed as reduction in virus-induced cytopathogenicity; format: functional, organism-based; method in brief: as §1
[15] = system: Vesicular stomatitis virus; assay: Antiviral activity against Vesicular stomatitis virus infected in human HEL cells assessed as reduction in virus-induced cytopathogenicity; format: functional, organism-based; method in brief: as §1
[16] = system: Mammalian orthoreovirus 1; assay: Antiviral activity against Reovirus-1 infected in african green monkey Vero cells assessed as reduction in virus-induced cytopathogenicity; format: functional, organism-based; details: Mammalian orthoreovirus 1, Vero
Method in brief: (§4)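 Confluent Vero monolayers in 96-well plates were inoculated with 100 CCID50 of virus together with varying compound concentrations. Cytopathicity was scored once it was complete in untreated virus-infected control cultures.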

Coxsackievirus B4 [17] = assay: Antiviral activity against Coxsackievirus B4 infected in human HeLa cells assessed as reduction in virus-induced cytopathogenicity; format: functional, organism-based; details: Enterovirus B; method in brief: as §1
Human alphaherpesvirus 1 [18] = assay: Antiviral activity against thymidine kinase negative […] Herpes simplex virus-1 KOS infected in human HEL cells assessed as reduction in virus-induced cytopathogenicity; format: functional, organism-based; details: Human alphaherpesvirus 1, KOS; method in brief: as §1
Sindbis virus = assay: Antiviral activity against Sindbis virus infected in african green monkey Vero cells assessed as reduction in virus-induced cytopathogenicity; format: functional, organism-based; method in brief: as §1
Human respirovirus 3 = assay: Antiviral activity against Parainfluenza virus 3 infected in african green monkey Vero cells assessed as reduction in virus-induced cytopathogenicity; format: functional, organism-based; details: Human respirovirus 3, Vero; method in brief: as §4
Punta Toro virus = assay: Antiviral activity against Punta Toro virus infected in african green monkey Vero cells assessed as reduction in virus-induced cytopathogenicity; format: functional, organism-based; method in brief: as §1
[19] = Cytotoxicity against african green monkey Vero cells assessed as morphological changes; format: cell-based; details: chlorocebus sabaeus

SMILES | MCC [1] | EC50 (Influenza A virus [2]) | EC50 (Influenza A virus [3]) | EC50 (Influenza B virus) | EC50 (Human alphaherpesvirus 1 [4]) | EC50 (Felid alphaherpesvirus 1) | MCC [5] | EC50 (Human alphaherpesvirus 2) | MCC [6] | MCC [7] | EC50 (Cytomegalovirus [8]) | EC50 (Cytomegalovirus [9]) | EC50 (Coxsackievirus B4 [11]) | EC50 [12] | EC50 [15] | EC50 [16] | EC50 (Coxsackievirus B4 [17]) | EC50 (Sindbis virus) | EC50 (Punta Toro virus) | MCC [19] | also measured
NC12CC3CC(CC(C3)C1)C2 [AMANTADINE] | > 200 µM | 0.8 µM | 140 µM | > 200 µM | – | – | – | – | – | – | – | – | – | – | – | – | – | – | – | – | –
Nc1nc2c(ncn2COC(CO)CO)c(=O)[nH]1 [GANCICLOVIR] | – | – | – | – | > 100 µM | 0.9 µM | > 100 µM | 0.9 µM | > 100 µM | > 100 µM | 0.38 µM | 3.1 µM | – | – | – | – | – | – | – | – | EC50 (Feline coronavirus): > 100 µM
Cc1cc(C)c(/C=C/c2nc(N)[nH]c(=O)c2Br)c(C)c1 | > 20 µM | > 20 µM | > 20 µM | > 20 µM | > 20 µM | 1.5 µM | 100 µM | > 20 µM | > 20 µM | 58 µM | 8.9 µM | 11 µM | > 20 µM | > 20 µM | > 20 µM | > 20 µM | > 20 µM | > 20 µM | > 20 µM | 100 µM | EC50 (Human alphaherpesvirus 3 [10]): 5.3 µM; EC50 (Human alphaherpesvirus 3 [13]): 2.5 µM; EC50 [14]: > 20 µM; EC50 (Human alphaherpesvirus 1 [18]): > 20 µM; EC50 (Human respirovirus 3): > 20 µM; EC50 (Feline coronavirus): > 20 µM
NC(=O)c1ncn([C@@H]2O[C@H](CO)[C@@H](O)[C@H]2O)n1 [RIBAVIRIN] | > 100 µM | 7.2 µM | 9.6 µM | 8.3 µM | – | – | > 250 µM | – | – | – | – | – | > 250 µM | 5 µM | – | > 250 µM | 22 µM | > 250 µM | 112 µM | > 250 µM | –
Nc1nc2c(ncn2COCCO)c(=O)[nH]1 [ACYCLOVIR] | – | – | – | – | – | – | – | – | > 250 µM | – | – | – | – | – | > 250 µM | – | – | – | – | – | –
CC(C)(O)Cc1nc(N)[nH]c(=O)c1Br | > 100 µM | > 100 µM | > 100 µM | > 100 µM | > 100 µM | > 100 µM | > 100 µM | > 100 µM | > 100 µM | > 100 µM | > 100 µM | 100 µM | > 100 µM | > 100 µM | > 100 µM | > 100 µM | > 100 µM | > 100 µM | > 100 µM | > 100 µM | EC50 (Human alphaherpesvirus 3 [10]): 79.5 µM; EC50 (Human alphaherpesvirus 3 [13]): 100 µM; EC50 [14]: 45 µM; EC50 (Human alphaherpesvirus 1 [18]): > 100 µM; EC50 (Human respirovirus 3): > 100 µM; EC50 (Feline coronavirus): > 100 µM
CCCc1nc(N)[nH]c(=O)c1Br | > 100 µM | > 100 µM | > 100 µM | > 100 µM | > 100 µM | > 100 µM | > 100 µM | > 100 µM | > 100 µM | > 100 µM | > 100 µM | > 100 µM | > 100 µM | > 100 µM | > 100 µM | > 100 µM | > 100 µM | > 100 µM | > 100 µM | > 100 µM | EC50 (Human alphaherpesvirus 3 [10]): > 100 µM; EC50 (Human alphaherpesvirus 3 [13]): > 100 µM; EC50 [14]: > 100 µM; EC50 (Human alphaherpesvirus 1 [18]): > 100 µM; EC50 (Human respirovirus 3): > 100 µM; EC50 (Feline coronavirus): > 100 µM
COc1ccc(/C=C/c2nc(N)[nH]c(=O)c2Br)cc1OC | 100 µM | > 20 µM | > 20 µM | > 20 µM | > 100 µM | > 100 µM | > 100 µM | > 100 µM | > 100 µM | > 100 µM | > 100 µM | > 100 µM | > 100 µM | > 100 µM | > 100 µM | > 100 µM | > 100 µM | > 100 µM | > 100 µM | > 100 µM | EC50 (Human alphaherpesvirus 3 [10]): > 100 µM; EC50 (Human alphaherpesvirus 3 [13]): > 100 µM; EC50 [14]: 45 µM; EC50 (Human alphaherpesvirus 1 [18]): > 100 µM; EC50 (Human respirovirus 3): > 100 µM; EC50 (Feline coronavirus): > 100 µM
O=c1[nH]c(=O)n([C@H]2C[C@H](O)[C@@H](CO)O2)cc1/C=C/Br [BRIVUDINE] | – | – | – | – | 0.4 µM | – | – | – | > 250 µM | – | – | – | – | – | > 250 µM | – | – | – | – | – | EC50 (Human alphaherpesvirus 3 [10]): 33 µM; EC50 (Human alphaherpesvirus 3 [13]): 0.02 µM; EC50 (Human alphaherpesvirus 1 [18]): > 250 µM
Nc1ccn(C[C@@H](CO)OCP(=O)(O)O)c(=O)n1 [CIDOFOVIR] | – | – | – | – | – | – | – | – | > 250 µM | – | 0.51 µM | 3.1 µM | – | – | > 250 µM | – | – | – | – | – | –
CC(N)C12CC3CC(CC(C3)C1)C2 (stereo not drawn) [RIMANTADINE] | > 200 µM | – | – | > 200 µM | – | – | – | – | – | – | – | – | – | – | – | – | – | – | – | – | –
Nc1ncnc2c1ncn2C[C@H](O)CO [(S)-DHPA] | – | – | – | – | – | – | > 250 µM | – | – | – | – | – | > 250 µM | > 250 µM | – | > 250 µM | > 250 µM | > 250 µM | > 250 µM | > 250 µM | EC50 [14]: > 250 µM; EC50 (Human respirovirus 3): > 250 µM
